Inhibition of growth, IC50 and inhibition data for six molecules are collected here from ChEMBL document CHEMBL4138221, “Discovery, optimization and biological evaluation for novel c-Met kinase inhibitors” (Eur J Med Chem, 2018).

Structures are written as SMILES.

For test [1], the system named is PC-3. The test is described as follows: Antiproliferative activity against human PC3 cells at 10 uM after 72 hrs by Alamarblue assay relative to control. It counts as functional. Conditions: PC-3, 72 h, read-out: GI. Summed up:
(§1)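 Single-concentration screen in cells kept at 37 °C and 5% CO2. Cells were plated in 10% FBS medium, then moved after 24 h to serum-free medium with 0.04% BSA. Compound exposure lasted 72 h. AlamarBlue was added for 1–4 h at 37 °C protected from light, and fluorescence was measured at ex 570 / em 585 nm.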

Test [2] deals with SGC-7901. Nature of the test: Antiproliferative activity against human SGC7901 cells at 10 uM after 72 hrs by Alamarblue assay relative to control. Conditions: SGC-7901, 72 h, read-out: GI. Format: functional. A digest of the protocol: as §1
Test [3] deals with HCT-116. The test is described as follows: Antiproliferative activity against human HCT116 cells at 10 uM after 72 hrs by Alamarblue assay relative to control. It counts as functional. Conditions: HCT-116, 72 h, read-out: GI. A digest of the protocol:
as §1

Test [4] deals with A549. The test is described as follows: Antiproliferative activity against human A549 cells at 10 uM after 72 hrs by Alamarblue assay relative to control. Conditions: A549, 72 h, read-out: GI. Format: functional. Summed up:
as §1

Test [5] deals with MCF7. Nature of the test: Antiproliferative activity against human MCF7 cells at 10 uM after 72 hrs by Alamarblue assay relative to control. Format: functional. Conditions: MCF7, 72 h, read-out: GI. A digest of the protocol:
as §1

A further test relates to MKN-45. The test is described as follows: Antiproliferative activity against human MKN45 cells after 72 hrs by Alamarblue assay. The conditions noted are these: MKN-45, 72 h.
The test system of the next test is EBC-1. The test is described as follows: Antiproliferative activity against human EBC1 cells after 72 hrs by Alamarblue assay. The conditions noted are these: EBC-1, 72 h.
The next test concerns NCI-H460. The test is described as follows: Antiproliferative activity against human NCI-H460 cells after 72 hrs by Alamarblue assay. Format: functional, cell-based. Conditions: NCI-H460, 72 h. Summed up: (§2)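 Cells were seeded in medium with 10% FBS at 37 °C and 5% CO2. After 24 h the medium was switched to serum-free medium containing 0.04% BSA, and cells were exposed to compound for 72 h. AlamarBlue was then added for 1–4 h at 37 °C in the dark, and fluorescence was read at ex 570 / em 585 nm. IC50 was obtained by nonlinear regression fitting.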

Test [6] deals with PC-3. The test is described as follows: Antiproliferative activity against human PC3 cells after 72 hrs by Alamarblue assay. The conditions noted are these: PC-3, 72 h. It counts as functional, cell-based. Summed up: as §2
In another test the test system is COLO 205. The test is described as follows: Antiproliferative activity against human COLO205 cells after 72 hrs by Alamarblue assay. Format: functional, cell-based. The conditions noted are these: COLO 205, 72 h. Summed up:
as §2

Test [7] concerns the target Serine/threonine-protein kinase B-raf (Homo sapiens) (UniProt P15056). The test is described as follows: Inhibition of B-raf (unknown origin) at 50 uM.
In test [8] the target is Vascular endothelial growth factor receptor 2 (Homo sapiens, UniProt P35968). The test is described as follows: Inhibition of KDR (unknown origin).
The target of test [9] is Hepatocyte growth factor receptor (Homo sapiens, UniProt P08581). The test is described as follows: Inhibition of human GST-tagged c-MET using KKKSPGEYVNIEFG as substrate preincubated for 20 mins followed by [gamma-33P]ATP addition and measured after 2 hrs by filter-binding assay.
In test [10] the test system is SGC-7901. The test is described as follows: Antiproliferative activity against human SGC7901 cells after 72 hrs by Alamarblue assay relative to control. The conditions noted are these: SGC-7901, 72 h.
Test [11] deals with HCT-116. Nature of the test: Antiproliferative activity against human HCT116 cells after 72 hrs by Alamarblue assay relative to control. Conditions: HCT-116, 72 h.
The subject of test [12] is MCF7. Nature of the test: Antiproliferative activity against human MCF7 cells after 72 hrs by Alamarblue assay relative to control. Conditions: MCF7, 72 h.
The subject of test [13] is A549. Nature of the test: Antiproliferative activity against human A549 cells after 72 hrs by Alamarblue assay relative to control. Conditions: A549, 72 h.

Chain of Serine/threonine-protein kinase B-raf (Homo sapiens) (P15056 whole entry): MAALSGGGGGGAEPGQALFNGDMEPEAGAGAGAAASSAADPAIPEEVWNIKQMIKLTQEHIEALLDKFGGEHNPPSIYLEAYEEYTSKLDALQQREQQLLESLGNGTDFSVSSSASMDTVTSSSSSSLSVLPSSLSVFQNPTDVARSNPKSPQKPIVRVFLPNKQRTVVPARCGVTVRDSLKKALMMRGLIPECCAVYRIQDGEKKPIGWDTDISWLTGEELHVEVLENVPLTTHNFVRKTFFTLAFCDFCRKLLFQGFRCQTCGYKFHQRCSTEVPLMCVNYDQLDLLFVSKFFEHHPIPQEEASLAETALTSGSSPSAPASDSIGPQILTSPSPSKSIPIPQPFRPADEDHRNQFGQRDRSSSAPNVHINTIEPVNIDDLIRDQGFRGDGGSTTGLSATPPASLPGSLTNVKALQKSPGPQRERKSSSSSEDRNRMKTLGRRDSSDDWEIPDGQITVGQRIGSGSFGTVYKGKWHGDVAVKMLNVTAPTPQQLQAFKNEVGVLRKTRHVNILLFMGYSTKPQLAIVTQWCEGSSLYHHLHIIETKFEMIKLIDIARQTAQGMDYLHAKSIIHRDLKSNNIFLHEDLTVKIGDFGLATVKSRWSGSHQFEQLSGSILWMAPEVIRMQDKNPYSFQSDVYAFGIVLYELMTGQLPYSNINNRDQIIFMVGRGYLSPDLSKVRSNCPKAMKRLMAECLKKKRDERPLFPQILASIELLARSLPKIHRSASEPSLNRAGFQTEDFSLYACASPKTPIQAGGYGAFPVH
Chain of Vascular endothelial growth factor receptor 2 (P35968 whole entry): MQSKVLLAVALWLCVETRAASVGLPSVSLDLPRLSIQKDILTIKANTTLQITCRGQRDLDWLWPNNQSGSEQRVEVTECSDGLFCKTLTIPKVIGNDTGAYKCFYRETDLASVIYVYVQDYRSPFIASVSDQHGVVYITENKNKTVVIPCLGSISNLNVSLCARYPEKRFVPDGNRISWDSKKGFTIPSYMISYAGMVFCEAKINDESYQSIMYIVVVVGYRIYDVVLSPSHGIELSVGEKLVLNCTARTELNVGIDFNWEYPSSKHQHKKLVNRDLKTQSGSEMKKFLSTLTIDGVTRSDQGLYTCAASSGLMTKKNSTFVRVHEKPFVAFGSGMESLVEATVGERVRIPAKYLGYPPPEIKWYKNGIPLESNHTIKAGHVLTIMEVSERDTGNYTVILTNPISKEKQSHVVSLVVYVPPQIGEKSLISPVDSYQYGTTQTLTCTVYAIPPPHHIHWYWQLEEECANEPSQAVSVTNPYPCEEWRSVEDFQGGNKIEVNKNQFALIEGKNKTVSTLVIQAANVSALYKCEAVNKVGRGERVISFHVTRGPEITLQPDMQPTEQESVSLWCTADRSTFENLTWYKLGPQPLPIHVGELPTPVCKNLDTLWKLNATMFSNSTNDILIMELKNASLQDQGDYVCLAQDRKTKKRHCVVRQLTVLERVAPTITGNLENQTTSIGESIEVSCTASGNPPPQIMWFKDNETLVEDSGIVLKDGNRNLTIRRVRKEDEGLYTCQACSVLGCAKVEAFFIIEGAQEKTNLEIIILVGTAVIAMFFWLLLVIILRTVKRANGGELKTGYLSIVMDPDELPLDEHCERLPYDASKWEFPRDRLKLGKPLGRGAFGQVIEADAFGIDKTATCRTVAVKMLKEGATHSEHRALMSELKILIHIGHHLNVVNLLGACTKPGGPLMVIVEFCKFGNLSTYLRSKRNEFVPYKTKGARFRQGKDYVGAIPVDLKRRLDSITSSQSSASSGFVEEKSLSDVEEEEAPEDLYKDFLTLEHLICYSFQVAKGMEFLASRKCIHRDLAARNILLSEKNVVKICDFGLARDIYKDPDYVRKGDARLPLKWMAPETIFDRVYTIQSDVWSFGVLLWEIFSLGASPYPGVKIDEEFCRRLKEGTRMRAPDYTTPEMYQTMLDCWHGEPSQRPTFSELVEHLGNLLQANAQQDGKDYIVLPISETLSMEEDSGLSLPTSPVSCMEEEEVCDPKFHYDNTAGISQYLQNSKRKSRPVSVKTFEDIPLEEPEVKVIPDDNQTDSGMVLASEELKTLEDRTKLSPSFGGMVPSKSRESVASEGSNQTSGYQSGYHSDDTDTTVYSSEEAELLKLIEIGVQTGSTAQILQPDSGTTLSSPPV
Chain of Hepatocyte growth factor receptor (P08581 whole entry): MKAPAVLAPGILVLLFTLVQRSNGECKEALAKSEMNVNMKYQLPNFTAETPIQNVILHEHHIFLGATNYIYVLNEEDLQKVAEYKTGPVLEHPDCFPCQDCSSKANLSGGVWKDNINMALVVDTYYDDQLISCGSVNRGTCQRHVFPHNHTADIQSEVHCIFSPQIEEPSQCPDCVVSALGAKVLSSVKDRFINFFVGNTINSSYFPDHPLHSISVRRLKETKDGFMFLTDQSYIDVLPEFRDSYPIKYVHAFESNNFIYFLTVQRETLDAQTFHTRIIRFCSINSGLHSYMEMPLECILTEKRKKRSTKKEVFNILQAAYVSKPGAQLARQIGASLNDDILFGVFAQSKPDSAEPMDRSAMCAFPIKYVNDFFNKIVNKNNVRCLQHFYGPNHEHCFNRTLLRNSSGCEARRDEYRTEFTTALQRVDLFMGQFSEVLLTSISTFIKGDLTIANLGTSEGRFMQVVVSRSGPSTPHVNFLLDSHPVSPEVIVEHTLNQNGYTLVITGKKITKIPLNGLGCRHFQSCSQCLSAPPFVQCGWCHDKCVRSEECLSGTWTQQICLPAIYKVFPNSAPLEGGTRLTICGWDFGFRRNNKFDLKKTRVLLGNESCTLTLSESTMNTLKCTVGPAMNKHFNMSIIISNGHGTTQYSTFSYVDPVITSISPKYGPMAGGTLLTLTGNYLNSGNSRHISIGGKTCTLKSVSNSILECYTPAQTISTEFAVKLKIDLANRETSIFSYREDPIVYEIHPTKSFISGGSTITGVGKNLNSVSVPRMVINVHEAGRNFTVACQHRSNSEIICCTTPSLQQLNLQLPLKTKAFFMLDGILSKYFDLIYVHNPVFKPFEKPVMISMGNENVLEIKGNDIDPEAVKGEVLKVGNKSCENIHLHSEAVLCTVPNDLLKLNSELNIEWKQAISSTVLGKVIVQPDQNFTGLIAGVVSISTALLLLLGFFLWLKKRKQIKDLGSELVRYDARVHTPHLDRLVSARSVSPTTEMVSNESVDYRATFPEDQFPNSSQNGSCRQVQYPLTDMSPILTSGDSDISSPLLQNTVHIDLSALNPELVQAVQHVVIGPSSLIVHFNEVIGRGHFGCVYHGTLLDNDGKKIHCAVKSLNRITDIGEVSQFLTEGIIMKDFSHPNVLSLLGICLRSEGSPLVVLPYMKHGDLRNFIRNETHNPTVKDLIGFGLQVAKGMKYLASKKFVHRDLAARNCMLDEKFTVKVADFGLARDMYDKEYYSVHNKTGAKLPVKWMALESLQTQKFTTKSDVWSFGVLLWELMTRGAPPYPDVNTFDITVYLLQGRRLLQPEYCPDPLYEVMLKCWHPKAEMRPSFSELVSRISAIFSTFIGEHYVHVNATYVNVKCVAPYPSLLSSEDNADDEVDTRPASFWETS

For the molecule `Fc1ccccc1-c1cn2c(COc3ccc4c(c3)OCO4)nnc2s1`, the inhibition of growth at 10 µM stood at 19.4% with PC-3 [1]; 12.4% with SGC-7901 [2]; 4.73% in the test on HCT-116 [3]; 20.1% in the test with A549 [4]; 45.4% in the test with MCF7 [5].

Turning to `COc1ccc2c(OCc3nnc4sc(-c5cc6ccccc6[nH]5)nn34)ccnc2c1`, the IC50 in the test with MKN-45 was 1170 nM; in the test on EBC-1, 506 nM; in the test with NCI-H460, 2060 nM; in the test on PC-3 [6], 2.97 µM; in the test on COLO 205, 2240 nM.

`COc1ccc(Cc2nnc3sc(-c4cc5ccccc5[nH]4)nn23)cc1`: the inhibition of growth at 10 µM in the test with PC-3 [1] worked out at 55.1%; with SGC-7901 [2] it was 12.3%; in the test on HCT-116 [3], 0.64%; in the test with A549 [4], 6.08%; with MCF7 [5], 14.9%. Further, the inhibition in test [7] stood at 17.8%. For the same molecule, the concentration for half-maximal inhibition (IC50) in test [8] was found to be 3.33 µM; in test [9], 190 nM.

With `COc1ccc2c(OCc3nnc4sc(-c5ccc6[nH]cnc6c5)nn34)ccnc2c1`, the IC50 with MKN-45 is 1020 nM; in the test with EBC-1, 3170 nM.

Take `COc1ccc(Cc2nnc3sc(-c4ccccc4OC)nn23)cc1`: the inhibition of growth at 10 µM in the test on PC-3 [1] stood at 57.7%; with SGC-7901 [2], 15.5%; in the test on HCT-116 [3], 8.2%; in the test on A549 [4] it was 10.4%; with MCF7 [5] it was 35.7%.

Turning to `C[C@@H](Oc1cc(-c2cnn(C3CCNCC3)c2)cnc1N)c1c(Cl)ccc(F)c1Cl` [CRIZOTINIB], the concentration for half-maximal inhibition (IC50) with SGC-7901 [10] stood at 321 nM; in the test on HCT-116 [11] it was 254 nM; with MKN-45, 22 nM; with EBC-1, 13 nM; in the test with NCI-H460, 2240 nM; in the test on MCF7 [12], 45 nM. For the same molecule, the values for the IC50 in the test on PC-3 [6], with A549 [13] and in the test with COLO 205 were 9.79 µM, 134 nM and 2450 nM, respectively.
